Assay results as given in ChEMBL document CHEMBL5247575 (J Med Chem, 2018).
Values after ≈ are worked out from the molar mass of the structure shown.

Key:
[1] = system: Bacteria; assay: Inhibition of bacteria ADC-7 assessed as second order rate constant K2/K using nitrocefin as substrate
[2] = Inhibition of bacteria KPC-2 assessed as apparent inhibition constant using nitrocefin as substrate
[3] = Binding affinity to bacteria KPC-2 assessed as dissociation constant
[4] = system: Acinetobacter baumannii; assay: Antibacterial activity against ADC deleted Acinetobacter baumannii by broth microdilution method; format: functional
[5] = system: Escherichia coli; assay: Synergistic antibacterial activity against Escherichia coli DH10B transfected with pBR322-catI-KPC-2 assessed as cefepime MIC at 4 ug/ml by broth microdilution method; format: functional; conditions: dose 4 µg/ml
Summary of the method: (§1)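 Broth microdilution per CLSI guidelines, using custom frozen panels. […] Each partner drug was also tested alone. MICs were run in triplicate and the modal value is reported.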

[6] = system: Escherichia coli; assay: Synergistic antibacterial activity against Escherichia coli DH10B transfected with pBC SK (-) KPC-3 assessed as cefepime MIC at 4 ug/ml by broth microdilution method; format: functional; conditions: dose 4 µg/ml
[7] = system: Klebsiella pneumoniae; assay: Synergistic antibacterial activity against Klebsiella pneumoniae 11978 producing OXA-48 assessed as cefepime MIC at 4 ug/ml by broth microdilution method; format: functional; conditions: dose 4 µg/ml; summary of the method: as §1
[8] = system: Klebsiella pneumoniae; assay: Synergistic antibacterial activity against Klebsiella pneumoniae jefferson 1773 producing OXA-181 assessed as cefepime MIC at 4 ug/ml by broth microdilution method; format: functional; conditions: dose 4 µg/ml
[9] = system: Acinetobacter baumannii; assay: Synergistic antibacterial activity against Acinetobacter baumannii PR359 producing OXA-23 assessed as cefepime MIC at 4 ug/ml by broth microdilution method; format: functional; conditions: dose 4 µg/ml
[10] = system: Acinetobacter baumannii; assay: Synergistic antibacterial activity against Acinetobacter baumannii PR363 producing OXA-23 assessed as cefepime MIC at 4 ug/ml by broth microdilution method; format: functional; conditions: dose 4 µg/ml
[11] = system: Acinetobacter baumannii; assay: Synergistic antibacterial activity against Acinetobacter baumannii PR408 producing OXA-24/40 assessed as cefepime MIC at 4 ug/ml by broth microdilution method; format: functional; conditions: dose 4 µg/ml
[12] = system: Escherichia coli; assay: Synergistic antibacterial activity against Escherichia coli DH10B assessed as cefepime MIC at 8 ug/ml by broth microdilution method; format: functional; conditions: dose 8 µg/ml
[13] = system: Escherichia coli; assay: Synergistic antibacterial activity against Escherichia coli DH10B transfected with pBC SK (-) KPC-3 assessed as cefepime MIC at 8 ug/ml by broth microdilution method; format: functional; conditions: dose 8 µg/ml
[14] = system: Acinetobacter baumannii; assay: Synergistic antibacterial activity against ADC deleted Acinetobacter baumannii transfected with pWH1266 OXA-23 assessed as cefepime MIC at 8 ug/ml by broth microdilution method; format: functional; conditions: dose 8 µg/ml
[15] = system: Klebsiella pneumoniae; assay: Synergistic antibacterial activity against Klebsiella pneumoniae 776/1742 producing KPC-2 assessed as cefepime MIC at 8 ug/ml by broth microdilution method; format: functional; conditions: dose 8 µg/ml
[16] = system: Klebsiella pneumoniae; assay: Synergistic antibacterial activity against Klebsiella pneumoniae 1084/1957 producing KPC-3 assessed as cefepime MIC at 8 ug/ml by broth microdilution method; format: functional; conditions: dose 8 µg/ml; summary of the method: as §1
[17] = system: Klebsiella pneumoniae; assay: Synergistic antibacterial activity against Klebsiella pneumoniae jefferson 1773 producing OXA-181 assessed as cefepime MIC at 8 ug/ml by broth microdilution method; format: functional; conditions: dose 8 µg/ml
[18] = system: Pseudomonas aeruginosa; assay: Synergistic antibacterial activity against Pseudomonas aeruginosa 795 assessed as cefepime MIC at 8 ug/ml by broth microdilution method; format: functional; conditions: dose 8 µg/ml
[19] = system: Klebsiella pneumoniae; assay: Synergistic antibacterial activity against Klebsiella pneumoniae 660/1568 producing KPC-3 assessed as meropenem MIC at 4 ug/ml by broth microdilution method; format: functional; conditions: dose 4 µg/ml; summary of the method: as §1
[20] = system: Klebsiella pneumoniae; assay: Synergistic antibacterial activity against Klebsiella pneumoniae 901/1860 producing KPC-3 assessed as meropenem MIC at 4 ug/ml by broth microdilution method; format: functional; conditions: dose 4 µg/ml
[21] = system: Klebsiella pneumoniae; assay: Synergistic antibacterial activity against Klebsiella pneumoniae 935/1884 producing KPC-3 assessed as meropenem MIC at 4 ug/ml by broth microdilution method; format: functional; conditions: dose 4 µg/ml
[22] = system: Klebsiella pneumoniae; assay: Synergistic antibacterial activity against Klebsiella pneumoniae 977/1916 producing KPC-3 assessed as meropenem MIC at 4 ug/ml by broth microdilution method; format: functional; conditions: dose 4 µg/ml
[23] = system: Klebsiella pneumoniae; assay: Synergistic antibacterial activity against Klebsiella pneumoniae 1315/2198 producing KPC-3 assessed as meropenem MIC at 4 ug/ml by broth microdilution method; format: functional; conditions: dose 4 µg/ml; summary of the method: as §1
[24] = system: Klebsiella pneumoniae; assay: Synergistic antibacterial activity against Klebsiella pneumoniae 972/1910 producing KPC-3 assessed as meropenem MIC at 4 ug/ml by broth microdilution method; format: functional; conditions: dose 4 µg/ml
[25] = system: Acinetobacter baumannii; assay: Synergistic antibacterial activity against Acinetobacter baumannii PR319 producing OXA-23/24/40 assessed as meropenem MIC at 4 ug/ml by broth microdilution method; format: functional; conditions: dose 4 µg/ml
[26] = system: Acinetobacter baumannii; assay: Synergistic antibacterial activity against Acinetobacter baumannii PR440 producing OXA-23/24/40 assessed as meropenem MIC at 4 ug/ml by broth microdilution method; format: functional; conditions: dose 4 µg/ml
[27] = system: Escherichia coli; assay: Synergistic antibacterial activity against Escherichia coli DH10B assessed as meropenem MIC at 8 ug/ml by broth microdilution method; format: functional; conditions: dose 8 µg/ml
[28] = system: Escherichia coli; assay: Synergistic antibacterial activity against Escherichia coli DH10B transfected with pBC SK (-) KPC-3 assessed as meropenem MIC at 8 ug/ml by broth microdilution method; format: functional; conditions: dose 8 µg/ml
[29] = system: Escherichia coli; assay: Synergistic antibacterial activity against Escherichia coli DH10B transfected with pBC SK (-) OXA-48 assessed as meropenem MIC at 8 ug/ml by broth microdilution method; format: functional; conditions: dose 8 µg/ml; summary of the method: as §1
[30] = system: Klebsiella pneumoniae; assay: Synergistic antibacterial activity against Klebsiella pneumoniae 776/1742 producing KPC-2 assessed as meropenem MIC at 8 ug/ml by broth microdilution method; format: functional; conditions: dose 8 µg/ml
[31] = system: Klebsiella pneumoniae; assay: Synergistic antibacterial activity against Klebsiella pneumoniae 901/1860 producing KPC-3 assessed as meropenem MIC at 8 ug/ml by broth microdilution method; format: functional; conditions: dose 8 µg/ml
[32] = system: Acinetobacter baumannii; assay: Synergistic antibacterial activity against Acinetobacter baumannii PR359 producing OXA-23 assessed as meropenem MIC at 8 ug/ml by broth microdilution method; format: functional; conditions: dose 8 µg/ml
Summary of the method: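 Broth microdilution per CLSI guidelines in frozen panels. Test compound held at fixed 8 mg/L while the partner β-lactam concentration was increased. Run in triplicate; modal MIC reported.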

[33] = system: Acinetobacter baumannii; assay: Synergistic antibacterial activity against Acinetobacter baumannii PR408 producing OXA-24/40 assessed as meropenem MIC at 8 ug/ml by broth microdilution method; format: functional; conditions: dose 8 µg/ml
[34] = system: Acinetobacter baumannii; assay: Synergistic antibacterial activity against Acinetobacter baumannii PR448 producing OXA-23 assessed as meropenem MIC at 8 ug/ml by broth microdilution method; format: functional; conditions: dose 8 µg/ml
[35] = system: Acinetobacter baumannii; assay: Synergistic antibacterial activity against ADC deleted Acinetobacter baumannii transfected with pWH1266 producing OXA-24/40 assessed as meropenem MIC at 8 ug/ml by broth microdilution method; format: functional; conditions: dose 8 µg/ml
[36] = system: Bacteria; assay: Inhibition of bacteria KPC-2 assessed as second order rate constant K2/K using nitrocefin as substrate
Summary of the method: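 Steady-state kinetics, 10 mM phosphate-buffered saline pH 7.4. Progress curves recorded with fixed enzyme and nitrocefin and increasing nM inhibitor. Each curve fitted to a time-course equation to give k_obs. k2/K derived from these and corrected for nitrocefin concentration relative to its Km.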

[37] = system: Bacteria; assay: Inhibition of bacteria OXA-48 assessed as half life using nitrocefin as substrate
[38] = system: Pseudomonas aeruginosa; assay: Synergistic antibacterial activity against Pseudomonas aeruginosa 715 assessed as cefepime MIC at 4 ug/ml by broth microdilution method; format: functional; conditions: dose 4 µg/ml
[39] = system: Klebsiella pneumoniae; assay: Synergistic antibacterial activity against Klebsiella pneumoniae jefferson 1773 producing OXA-181 assessed as meropenem MIC at 4 ug/ml by broth microdilution method; format: functional; conditions: dose 4 µg/ml

SMILES	K [1]	MIC [5] [µg/mL]	MIC [6] [µg/mL]	MIC [7] [µg/mL]	MIC [8] [µg/mL]	MIC [9] [µg/mL]	MIC [10] [µg/mL]	MIC [11] [µg/mL]	MIC [12] [µg/mL]	MIC [13] [µg/mL]	MIC [14] [µg/mL]	MIC [15] [µg/mL]	MIC [19] [µg/mL]	MIC [20] [µg/mL]	MIC [21] [µg/mL]	MIC [22] [µg/mL]	MIC [23] [µg/mL]	MIC [24] [µg/mL]	MIC [25] [µg/mL]	MIC [26] [µg/mL]	further results
O=C(NNC(=O)[C@@H]1CC[C@@H]2CN1C(=O)N2OS(=O)(=O)O)[C@@H]1CCNC1	3.2 10^4/M/s	≤ 0.12	≤ 0.12	≤ 0.12	≤ 0.12	8	8	16	≤ 0.12	≤ 0.12	16	≤ 0.12	≤ 0.12	≤ 0.12	≤ 0.12	≤ 0.12	≤ 0.12	≤ 0.12	> 16	> 16	Ki [2]: 7800 nM; Kd [3]: 40 nM; MIC [4]: 16 µg/mL (≈ 42.4 µM); MIC [16]: ≤ 0.12 µg/mL; MIC [17]: ≤ 0.12 µg/mL; MIC [18]: ≤ 0.12 µg/mL; MIC [27]: ≤ 0.12 µg/mL; MIC [28]: ≤ 0.12 µg/mL; MIC [29]: ≤ 0.12 µg/mL; MIC [30]: ≤ 0.12 µg/mL; MIC [31]: ≤ 0.12 µg/mL; MIC [32]: > 16 µg/mL; MIC [33]: > 16 µg/mL; MIC [34]: > 16 µg/mL; MIC [35]: > 16 µg/mL
NC(=O)[C@@H]1CC[C@@H]2CN1C(=O)N2OS(=O)(=O)[O-].[Na+] [AVIBACTAM SODIUM]	3.9 10^3/M/s	≤ 0.12	≤ 0.12	0.25	1	16	> 16	> 16					≤ 0.12	≤ 0.12	≤ 0.12	≤ 0.12	≤ 0.12	≤ 0.12	> 16	> 16	K [36]: 1.3 10^4/M/s; T1/2 [37]: 16.7 h; MIC [4]: 16 µg/mL; MIC [38]: 16 µg/mL; MIC [39]: 1 µg/mL
O=C(NNC(=O)[C@@H]1CC[C@@H]2CN1C(=O)N2OS(=O)(=O)O)[C@@H]1CCCNC1 [ZIDEBACTAM]	3.5 10^4/M/s	≤ 0.12	≤ 0.12	≤ 0.12	≤ 0.12	8	8	8	≤ 0.12	≤ 0.12	16	≤ 0.12	≤ 0.12	≤ 0.12	≤ 0.12	≤ 0.12	≤ 0.12	≤ 0.12	> 16	> 16	Ki [2]: 4500 nM; Kd [3]: 43 nM; MIC [16]: ≤ 0.12 µg/mL; MIC [17]: ≤ 0.12 µg/mL; MIC [18]: 16 µg/mL; MIC [27]: ≤ 0.12 µg/mL; MIC [28]: ≤ 0.12 µg/mL; MIC [29]: ≤ 0.12 µg/mL; MIC [30]: ≤ 0.12 µg/mL; MIC [31]: ≤ 0.12 µg/mL; MIC [32]: > 16 µg/mL; MIC [33]: > 16 µg/mL; MIC [34]: > 16 µg/mL; MIC [35]: > 16 µg/mL
O.O=C(NC1CCNCC1)[C@@H]1CC[C@@H]2CN1C(=O)N2OS(=O)(=O)O [RELEBACTAM]	7.8 10^3/M/s	≤ 0.12	≤ 0.12	2	4	16	16	16					≤ 0.12	≤ 0.12	≤ 0.12	≤ 0.12	≤ 0.12	≤ 0.12	> 16	> 16	K [36]: 2.8 10^4/M/s; MIC [38]: 16 µg/mL; MIC [39]: 16 µg/mL
N#C[C@@H]1CC[C@@H]2CN1C(=O)N2OS(=O)(=O)[O-].[Na+]	1.9 10^4/M/s	≤ 0.12	≤ 0.12	0.5	1	8	8	8	≤ 0.12	≤ 0.12	2	1	≤ 0.12	≤ 0.12	≤ 0.12	≤ 0.12	≤ 0.12	≤ 0.12	16	4	K [36]: 2.4 10^5/M/s; T1/2 [37]: 0.217 h; MIC [38]: 16 µg/mL; MIC [16]: ≤ 0.12 µg/mL; MIC [17]: 1 µg/mL; MIC [18]: > 16 µg/mL; MIC [39]: 0.25 µg/mL; MIC [27]: ≤ 0.12 µg/mL; MIC [28]: ≤ 0.12 µg/mL; MIC [29]: ≤ 0.12 µg/mL; MIC [30]: 0.25 µg/mL; MIC [31]: ≤ 0.12 µg/mL; MIC [32]: 4 µg/mL; MIC [33]: > 16 µg/mL; MIC [34]: 1 µg/mL; MIC [35]: > 16 µg/mL
